Screening data from PubChem BioAssay.
Most compounds without a hit are left out; they make up all but 2.7% or so of the library.
OXTR potentiator: potentiators of human oxytocin receptor; P30559; CHO-OTR cells, Fluo-8 calcium fluorescence, potentiator mode; 0% = oxytocin EC15, 100% = EC100; activation, % at 3 µM; 320,000 compounds, 0.061% hits; AID 2445;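 active means activation above that plate's cutoff, the mean activation of tested compounds plus 3 SD, cut at about 6.6% in these data, passing the limit was not always enough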;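 further: 100% uses oxytocin at 75 nM as the full agonist control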
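System: human OTR in CHO cells; Also added: sub-maximal oxytocin, roughly EC15; Timing: compound 6 min at room temperature before oxytocin, 100 s read; Technique: Fluo-8 intracellular calcium fluorescence, ex 470-495, em 515-575 nm; Controls: oxytocin EC15 low and EC100 high; Replication: singlicate.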
OX1R antag-1: blocks the human orexin 1 receptor; inhibition, % at 5 µM; CHO/OX1R cells, Fluo-8 calcium fluorescence, orexin A; 330,000 compounds, 0.43% hits; O43613;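 active means inhibition above its plate's threshold, mean inhibition of all tested compounds on the plate plus 3 SD, cut at about 37% in these data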;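 further: 0% = orexin A challenge wells and 100% = SB-334867-A antagonist wells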
Target sequence (O43613 whole entry, looked up): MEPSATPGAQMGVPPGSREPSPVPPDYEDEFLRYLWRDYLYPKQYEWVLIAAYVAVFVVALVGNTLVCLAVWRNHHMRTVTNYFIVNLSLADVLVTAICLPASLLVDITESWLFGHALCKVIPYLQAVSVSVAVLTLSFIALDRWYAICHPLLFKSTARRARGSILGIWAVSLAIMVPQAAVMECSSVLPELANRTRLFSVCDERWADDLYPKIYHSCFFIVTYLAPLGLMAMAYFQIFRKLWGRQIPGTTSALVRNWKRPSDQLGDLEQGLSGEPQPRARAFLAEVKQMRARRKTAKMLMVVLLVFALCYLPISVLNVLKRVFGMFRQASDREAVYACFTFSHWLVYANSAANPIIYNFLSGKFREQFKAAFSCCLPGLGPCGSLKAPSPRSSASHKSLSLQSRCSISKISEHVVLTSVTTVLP
CHO parental Ca: counter-screen for OX1R antagonists: effect in parental CHO cells | parental CHO-K1, ATP-induced calcium, Fluo-8 fluorescence | inhibition, % at 5.6 µM | 330,000 compounds, 0.63% hits | AID 463079;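 active means inhibition above that plate's mean sample inhibition plus 3 SD, cut at about 26% in these data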;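 further: 0% = ATP-challenged DMSO wells and 100% = DMSO wells without ATP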
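material = parental CHO cells | also added = ATP as calcium-mobilizing challenge | dosing = single point at 5.6 µM | detection = intracellular calcium via Fluo-8 no-wash fluorescent dye | read-out = % inhibition | benchmarks = low control ATP plus DMSO, high control DMSO only | repeats = one well per compound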
OXTR ag: agonists of human oxytocin receptor; AID 2435; activation, % at 3 µM; 320,000 compounds, 0.32% hits; CHO-OTR cells, Fluo-8 calcium fluorescence; normalized: DMSO 0%, oxytocin 100%; P30559;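 active means activation above the mean of all tested compounds plus 3 SD, cutoff set per screening run, cut at about 20% in these data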;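 further: peak over basal fluorescence ratio from a 100 s FLIPR kinetic read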
OX1R antag-2: antagonists of human orexin 1 receptor (OX1R); AID 485270; OX1R-expressing cells, FRET antagonist read-out; inhibition, % at 6.6 µM; 330,000 compounds, 1.8% hits; O43613; in the data active means inhibition mostly above about 38%, no sharp cut-off; inactive means mostly below about 40%;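 further: 0% = agonist challenge alone and 100% = reference antagonist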
V1R ag counter: activates human V1a receptor in oxytocin agonist counter-screen | P37288 | 320,000 compounds, 0.25% hits | activation, % at 3 µM | CHO-V1R cells, Fluo-8 calcium fluorescence, agonist mode; 0% DMSO, 100% 3 nM vasopressin;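 active means activation above the mean activation of all tested compounds plus 3 SD, per screening run, cut at about 20% in these data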;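 further: signal is peak over basal fluorescence ratio across a 100 second FLIPR read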
* hit, by the source's call; ! = not confirmed by another sample.

For CCOC(=O)c1sc(NC(=O)CSc2n[nH]c(-c3ccncc3)n2)c(C#N)c1C the results were OXTR potentiator -19.7, OX1R antag-1 20.2, CHO parental Ca 9.9, OXTR ag 17.5, OX1R antag-2 72.6 and V1R ag counter 9.8.
`O=C(NN=C1CCCCCCC1)c1ccc2ccccc2n1` gave OXTR potentiator -13.5, OX1R antag-1 -1.9, CHO parental Ca -17.8, OXTR ag -2.9, OX1R antag-2 56.3* and V1R ag counter -0.3.
Screening Cc1cccc(-n2cnc3c(c2=O)c2nc4ccccc4nc2n3Cc2ccco2)c1 returned OXTR potentiator -8.0, OX1R antag-1 -7.2, CHO parental Ca -22.7, OXTR ag -2.5, OX1R antag-2 68.9* and V1R ag counter -1.8.
N#C/C(=C/c1cn(CC(=O)O)c2ccccc12)C(=O)Nc1ccccc1 was read as OXTR potentiator -5.0, OX1R antag-1 -9.5, CHO parental Ca -7.9, OXTR ag 0.2, OX1R antag-2 36.6 and V1R ag counter 0.0.
Screening Cc1ccc(N2CCOCC2)c2c1C(=O)c1ccccc1C2=O returned OXTR potentiator 7.0, OX1R antag-1 -23.1, CHO parental Ca -25.3, OXTR ag -2.0, OX1R antag-2 22.5 and V1R ag counter -1.6.
Screening C/C(CC(=O)Nc1cccc(Cl)c1Cl)=N\NC(=O)c1ccccc1N returned OXTR potentiator -3.2, OX1R antag-1 -22.5, CHO parental Ca -16.2, OXTR ag -0.1, OX1R antag-2 7.5 and V1R ag counter 1.0.
Cc1csc2c(N3CCN(C(=O)Nc4ccc(Cl)c(Cl)c4)CC3)ncnc12 was read as OXTR potentiator -12.6, OX1R antag-1 42.6*, CHO parental Ca 20.6, OXTR ag 4.1, OX1R antag-2 36.4 and V1R ag counter 7.8.
Screening Clc1ccc(CONc2ncnc3nonc23)c(Cl)c1 returned OXTR potentiator -25.4, OX1R antag-1 -1.4, CHO parental Ca 11.2, OXTR ag 3.4, OX1R antag-2 17.6 and V1R ag counter 5.0.
For COCCNC(=O)C1CC(c2ccc([N+](=O)[O-])cc2)=NO1 (stereo unspecified) the results were OXTR potentiator 0.8, OX1R antag-1 -0.8, CHO parental Ca -4.2, OXTR ag 0.4, OX1R antag-2 68.5* and V1R ag counter 0.4.
C=CCn1c(O)c2ccc(C(=O)N=NC(=O)COc3ccccc3F)cc2c1O was read as OXTR potentiator -9.8, OX1R antag-1 -15.3, CHO parental Ca -15.9, OXTR ag -0.3, OX1R antag-2 57.6* and V1R ag counter 0.5.
For CC(NC(=O)Nc1ccc([N+](=O)[O-])cc1)C(c1cccs1)N1CCCC1 (stereo unspecified) the results were OXTR potentiator -16.2, OX1R antag-1 -21.1, CHO parental Ca -16.6, OXTR ag 32.7*, OX1R antag-2 14.9 and V1R ag counter 55.5*.
`O=[N+]([O-])c1ccc(Oc2ccc(S(=O)(=O)Nc3ccccc3)cc2)cc1` gave OXTR potentiator -15.9, OX1R antag-1 49.6*, CHO parental Ca 19.7, OXTR ag 31.2*, OX1R antag-2 26.4 and V1R ag counter 22.4*.
COc1ccc(CN(CCc2ccccc2)Cc2ccccc2)cc1OC was read as OXTR potentiator -14.3, OX1R antag-1 -40.0, CHO parental Ca -50.1, OXTR ag -1.8, OX1R antag-2 60.1* and V1R ag counter 0.3.
`O=[N+]([O-])c1cnccc1Nc1ccccc1` gave OXTR potentiator -10.6, OX1R antag-1 -6.8, CHO parental Ca -1.6, OXTR ag -0.3, OX1R antag-2 57.7* and V1R ag counter 0.3.
Screening O=C(/C=C/c1ccc(Cl)c([N+](=O)[O-])c1)Nc1cccc(NC(=O)c2ccco2)c1 returned OXTR potentiator -15.7, OX1R antag-1 8.2, CHO parental Ca 7.1, OXTR ag 2.0, OX1R antag-2 57.6* and V1R ag counter 1.4.
`CCOc1cccc2cc(C(=O)N3CC(C)OC(C)C3)c(=O)oc12` (stereo unspecified) gave OXTR potentiator -6.9, OX1R antag-1 -16.1, CHO parental Ca 15.4, OXTR ag -0.3, OX1R antag-2 6.8 and V1R ag counter 0.0.
COc1ccccc1C(=O)N/C(=C\c1cn(C)c2ccccc12)C(=O)N1CCCC1 was read as OXTR potentiator -2.0, OX1R antag-1 8.2, CHO parental Ca -13.7, OXTR ag 1.0, OX1R antag-2 49.9* and V1R ag counter 3.8.
Screening CC(C)=CCN1CCN(Cc2cccn2-c2ncccn2)CC1CCO (stereo unspecified) returned OXTR potentiator -1.4, OX1R antag-1 -1.5, CHO parental Ca 0.1, OXTR ag 1.4, OX1R antag-2 16.7 and V1R ag counter 2.0.
Screening CC(=O)N1CCN(S(=O)(=O)c2cccc(C(=O)Nc3ccccc3N3CCCC3)c2)CC1 returned OXTR potentiator 2.4, OX1R antag-1 -19.2, CHO parental Ca -11.0, OXTR ag -0.8, OX1R antag-2 12.2 and V1R ag counter -0.4.
Screening O=[N+]([O-])c1c(Nc2ccccc2O)ccc2nonc12 returned OXTR potentiator -0.2, OX1R antag-1 -20.2, CHO parental Ca 2.0, OXTR ag 0.5, OX1R antag-2 58.5* and V1R ag counter 0.8.
`CCC(Oc1ccccc1OC)C(=O)N1CC(=O)Nc2ccccc21` (stereo unspecified) gave OXTR potentiator -3.1, OX1R antag-1 -11.3, CHO parental Ca -13.9, OXTR ag 2.0, OX1R antag-2 16.9 and V1R ag counter 0.4.
For COc1ccc2cc(Br)ccc2c1CC(=O)NC(C)(C)C the results were OXTR potentiator -1.0, OX1R antag-1 -2.8, CHO parental Ca 54.1*, OXTR ag -1.5, OX1R antag-2 61.1 and V1R ag counter -1.9.
O=C(c1ccccc1NS(=O)(=O)c1cccc(C(F)(F)F)c1)N1CCc2ccccc21 was read as OXTR potentiator -7.2, OX1R antag-1 -31.5, CHO parental Ca -17.3, OXTR ag 2.0, OX1R antag-2 14.8 and V1R ag counter 7.4.
Screening CCOC(=O)c1c(NC(=O)CN2C(=O)NC(C)(c3ccc(OC(F)F)cc3)C2=O)sc(C)c1C (stereo unspecified) returned OXTR potentiator -11.2, OX1R antag-1 26.2, CHO parental Ca 29.8, OXTR ag 26.8*, OX1R antag-2 -4.8 and V1R ag counter 20.4*.
Screening O=C(Nc1ccncc1)c1cn(-c2ccccc2)nc1-c1cccs1 returned OXTR potentiator -9.9, OX1R antag-1 -3.9, CHO parental Ca 8.8, OXTR ag 3.8, OX1R antag-2 27.1 and V1R ag counter 4.3.
N#C/C(=C\c1ccccn1)c1nc2ccccc2s1 was read as OXTR potentiator -16.1, OX1R antag-1 57.1*, CHO parental Ca 44.5*, OXTR ag 27.5*, OX1R antag-2 11.7 and V1R ag counter 30.6*.
